Results taken from PubChem BioAssay.
Inconclusive results are not listed.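 The calls were made as follows, unless noted: active = viability at or below 27.92% in each of two runs, the all-compound median minus 4 SD; inconclusive = no clear call, values can overlap the other calls; inactive = the rest.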

Tests used:
[1] = S. cerevisiae growth inhibition in permissive medium (OD615), pilot counter-assay for S. cerevisiae lifespan shortening project, permissive growth control (AID 705;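 active = growth inhibition above 25% in both replicates, a cutoff set 3 SD above the mean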); details: OD615, 24 h, at 10 µM, hits give high values
Method in brief: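 assay system = Saccharomyces cerevisiae strain carrying genetically modified DeaD replicative-lifespan system | medium = SC raffinose/galactose permissive medium | dosing = 10 µM single dose, 0.25% DMSO | schedule = 24 h compound exposure at 30 °C after 4 h pre-growth | measured by = OD at 615 nm | read-out basis = growth inhibition from lowered OD615 after 24 h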

[2] = S. cerevisiae growth inhibition in restrictive medium, OD615, pilot screen, restrictive growth control, yeast lifespan reduction project (AID 706;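 active = growth inhibition above a set limit, 3 SD over mean compound inhibition, in both replicates, cut at about 43% in these data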;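 also: modified DeaD lifespan yeast strain shifted to restrictive glucose medium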); details: OD615, 48 h, at 10 µM, hits give high values
Method in brief: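 Buffer or medium: CSMM-D glucose medium. Material: genetically modified Saccharomyces cerevisiae, DeaD replicative lifespan assay strain. Times: 48 h compound exposure at 30 °C. Measured by: optical density at 615 nm.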

[3] = doxorubicin toxicity protection in MRP-1 cells – H69AR cells, CellTiter-Glo, duplicate, MRP-1 activator project, pilot screen (AID 807;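 active = viability increase at or above a cutoff of the median across tested compounds plus 3 SD, cut at about 8.5% in these data, passing the limit was not always enough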;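 also: compound pretreatment 18-22 h then 72 h combined with doxorubicin; 0% = doxorubicin alone and 100% = vehicle without doxorubicin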); details: H69AR viability with doxorubicin, CellTiter-Glo luminescence; at 10 µM; hits give high values
[4] = viability of HCT116 without oncogenic beta-catenin – human colon tumor cells, pilot screen (AID 823;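 active = cell viability at or below a set limit in both duplicate runs, the limit being the all-compound median minus 4 SD, cut at about 23% in these data, passing the limit was not always enough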;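 also: 0% = wells killed by 20 µM Hyamine and 100% = untreated DMSO cell wells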); details: HCT116 beta-catenin knockout viability, CellTiter-Glo, 60 h; at 10 µM; hits give low values
[5] = viability of PTEN-null HCT116 cells – cell-based, HCT116 clonal line, CellTiter-Glo, pilot screen (AID 824); details: HCT116 PTEN-deleted viability, 60 h, at 10 µM, hits give low values;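 also: 0% = 20 µM Hyamine control and 100% = vehicle cell control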
[6] = RAM pathway blockade in budding yeast – dse1pr::URA3 reporter, 5-FOA selection, pilot screen (AID 869;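 active = inhibition over a set limit, the all-compound mean plus 3 SD, in both replicate runs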;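 also: 0% = DMSO wells with no growth and 100% = 10 µM 1-NA-PP1 with full growth; RAM network block rescues cells from 5-FOA so hits raise OD615 growth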); details: S. cerevisiae dse1pr::URA3 5-FOA growth, OD615, 2 d; at 10 µM; hits give high values; strain carries analog-sensitive mutant Cbk1 kinase
[7] = RAM signaling pathway blockade in yeast – S. cerevisiae, Pdr1DBD-CYC8 efflux-inhibited sensitized strain, primary screen (AID 1298;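 active = RAM network inhibition above 8.4% in each of two replicates, 3 SD over the compound average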;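 also: 0% = DMSO untreated cells without growth and 100% = 10 µM 1-NA-PP1 full growth; higher means more yeast growth rescued from 5-FOA killing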); details: S. cerevisiae cbk1-as DSE1-URA3 strain, 5-FOA growth OD615, 2 d; at 50 µM; hits give high values

COc1cccc(Cn2nnc(C(=O)NCc3ccc(F)cc3)c2N)c1
inactive: growth inhibition [1] -5.24% | growth inhibition [2] -6.34% | viability increase [3] -1.74% | viability [4] 95% | viability [5] 85.6% | inhibition [6] 0.99% | RAM network inhibition [7] 3.37%

CCOC(=O)c1ccc(NC(=O)C2CCN(S(=O)(=O)c3ccccc3)CC2)cc1
inactive: growth inhibition [1] -12.1% | growth inhibition [2] -10.7% | viability increase [3] -2.54% | viability [4] 66.4% | viability [5] 70.2% | inhibition [6] 1.47% | RAM network inhibition [7] 6.37%

CN(C)C1NC(=O)c2cc(-c3ccccc3)sc2N1 (configuration not stated)
inactive: growth inhibition [1] -5.92% | growth inhibition [2] -10.2% | viability increase [3] -0.01% | viability [4] 102% | viability [5] 104% | inhibition [6] 0.135% | RAM network inhibition [7] 2.33%

CCOCCn1c(SCc2cccc(C)c2)nc2c1c(=O)[nH]c(=O)n2C
inactive: growth inhibition [1] -7.34% | growth inhibition [2] 10% | viability increase [3] -5.79% | viability [4] 98% | viability [5] 87.4% | inhibition [6] 0.905% | RAM network inhibition [7] 2.37%

CCOC(=O)c1c(C)nc(-c2ccccc2)nc1NC(C)=O
inactive: growth inhibition [1] -15.7% | growth inhibition [2] -5.61% | viability increase [3] -0.84% | viability [4] 92% | viability [5] 89.5% | inhibition [6] 1.92% | RAM network inhibition [7] 7.29%

O=C(CSc1cn(CCNC(=O)c2cccs2)c2ccccc12)NCC1CCCO1 (configuration not stated)
inactive: growth inhibition [1] -13.8% | growth inhibition [2] -23.4% | viability increase [3] 0.16% | viability [4] 96.2% | viability [5] 96.1% | inhibition [6] 1.61% | RAM network inhibition [7] 1.6%

O=C(NC1CCN(Cc2ccccc2)CC1)C1CCN(c2nnc(-n3cccc3)s2)CC1
inactive: growth inhibition [1] 3.62% | growth inhibition [2] -0.61% | viability increase [3] -2.59% | viability [4] 82.2% | viability [5] 79.3% | inhibition [6] 0.53% | RAM network inhibition [7] 2.35%

Cc1cc(NC(=O)c2cc(CC(C)C)on2)no1
inactive: growth inhibition [1] -5.71% | growth inhibition [2] -12.5% | viability increase [3] -1.75% | viability [4] 106% | viability [5] 94.5% | inhibition [6] 0.67% | RAM network inhibition [7] 6.04%

O=C(NCc1ccco1)c1ccc(S(=O)(=O)c2cccc(S(=O)(=O)N3CCOCC3)c2)cc1
inactive: growth inhibition [1] 19% | growth inhibition [2] 2.85% | viability increase [3] -4.28% | viability [4] 92.4% | viability [5] 87.1% | inhibition [6] 1.19% | RAM network inhibition [7] 3.8%

O=C(CSc1nc2c(cnn2-c2ccc(F)cc2)c(=O)[nH]1)N1CCOCC1
inactive: growth inhibition [1] -14.2% | growth inhibition [2] -19.8% | viability increase [3] -3.32% | viability [4] 96.7% | viability [5] 91.4% | inhibition [6] 3.16% | RAM network inhibition [7] 6.85%

CCOc1cc(CN2CCSCC2)ccc1O
inactive: growth inhibition [1] -8.12% | growth inhibition [2] -9.94% | viability increase [3] 0.51% | viability [4] 97% | viability [5] 101% | inhibition [6] 0.825% | RAM network inhibition [7] 4.67%

CCN(Cc1ccccc1)S(=O)(=O)c1ccc(S(=O)(=O)N2CCN(CCC#N)CC2)cc1
inactive: growth inhibition [1] -8.36% | growth inhibition [2] -8.88% | viability increase [3] -4.88% | viability [4] 90.7% | viability [5] 83.9% | inhibition [6] 1% | RAM network inhibition [7] 5.6%

CC(NC(=O)c1ccco1)C(c1cccs1)N1CCN(c2ccccc2)CC1 (configuration not stated)
inactive: growth inhibition [1] -5.64% | growth inhibition [2] -18.3% | viability increase [3] -1.36% | viability [4] 87.7% | viability [5] 81.2% | inhibition [6] 1.74% | RAM network inhibition [7] 5.06%

Cc1noc(C)c1S(=O)(=O)N(CC(=O)NCc1ccc2c(c1)OCO2)c1ccc(C(C)C)cc1
inactive: growth inhibition [1] -13.7% | growth inhibition [2] -8.46% | viability increase [3] -2.92% | viability [4] 82.7% | viability [5] 76.2% | inhibition [6] -0.54% | RAM network inhibition [7] 6.57%

CC(C)(C)c1ccc(OCC(O)CS(=O)(=O)c2ccccn2)cc1 (configuration not stated)
inactive: growth inhibition [1] -20.8% | growth inhibition [2] -19.1% | viability increase [3] -0.66% | viability [4] 97.8% | viability [5] 94.5% | inhibition [6] -0.5% | RAM network inhibition [7] 4.16%

CNC(=O)c1nnc(Cc2ccc(F)cc2)o1
inactive: growth inhibition [1] 2.65% | growth inhibition [2] 1.31% | viability increase [3] -0.04% | viability [4] 93.8% | viability [5] 98.9% | inhibition [6] 0.195% | RAM network inhibition [7] 2.48%

CCOC(=O)N1CCN(C(=O)CN(c2ccc(Oc3ccccc3)cc2)S(C)(=O)=O)CC1
inactive: growth inhibition [1] -5.22% | growth inhibition [2] -15.6% | viability increase [3] -2% | viability [4] 75.2% | viability [5] 66.2% | inhibition [6] 0.265% | RAM network inhibition [7] 2.44%

COc1ccc(C2(CNC(C)=O)CCOCC2)cc1OC
inactive: growth inhibition [1] -14.1% | growth inhibition [2] -2.29% | viability increase [3] 1.21% | viability [4] 103% | viability [5] 97.8% | inhibition [6] 2.54% | RAM network inhibition [7] -0.32%

CCCCOC(=O)Nc1nc(CC(=O)OCC)cs1
inactive: growth inhibition [1] -1.73% | growth inhibition [2] -4.89% | viability increase [3] 1.05% | viability [4] 92.2% | viability [5] 95.7% | inhibition [6] -0.45% | RAM network inhibition [7] 1.89%

CN(C(=O)CSc1nc(N)nn1-c1ccccc1)c1ccccc1
inactive: growth inhibition [1] -7.03% | growth inhibition [2] 4.13% | viability increase [3] -0.53% | viability [4] 104% | viability [5] 99% | inhibition [6] 0.325% | RAM network inhibition [7] 2.3%

O=C(c1c(Cl)nc2sccn12)N1CCCc2ccccc21
inactive: growth inhibition [1] -2.11% | growth inhibition [2] -6.31% | viability increase [3] -0.71% | viability [4] 100% | viability [5] 98.2% | inhibition [6] 2.37% | RAM network inhibition [7] 1.4%

CCOC(=O)/C=C/S(=O)(=O)c1ccc(NC(C)=O)cc1
inactive: growth inhibition [1] -24.4% | growth inhibition [2] -13.2% | viability increase [3] -7.51% | viability [4] 82.4% | viability [5] 93.5% | inhibition [6] 0.03% | RAM network inhibition [7] 5.29%

Fc1ccc(OCc2nc(-c3ccc(Br)o3)no2)c(F)c1
inactive: growth inhibition [1] -8.99% | growth inhibition [2] -12.8% | viability increase [3] 2.67% | viability [4] 99.5% | viability [5] 97.7% | inhibition [6] 0.82% | RAM network inhibition [7] 3.12%

Cc1cc(C)nc(NS(=O)(=O)c2ccc(NC(=O)c3ccc4c(c3)OCO4)cc2)n1
inactive: growth inhibition [1] -6.52% | growth inhibition [2] -0.9% | viability increase [3] 5.22% | viability [4] 100% | viability [5] 95.9% | inhibition [6] 1.28% | RAM network inhibition [7] -0.21%

O=C(Cn1cnc2ccccc2c1=O)N(Cc1ccco1)c1ccc(O)cc1
inactive: growth inhibition [1] -4.45% | growth inhibition [2] -19.6% | viability increase [3] -1.76% | viability [4] 92% | viability [5] 89.8% | inhibition [6] 0.94% | RAM network inhibition [7] -0.26%

CC1CC(C)CN(CCCNC(=O)CNC(=O)Cn2ccc3ccccc3c2=O)C1 (configuration not stated)
inactive: growth inhibition [1] -3% | growth inhibition [2] -19.7% | viability increase [3] -0.78% | viability [4] 104% | viability [5] 98.9% | inhibition [6] 0.76% | RAM network inhibition [7] 2.22%

OC(CN1C2=NCCCN2c2ccccc21)c1ccc(Cl)cc1 (configuration not stated)
inactive: growth inhibition [1] -8.91% | growth inhibition [2] 2.81% | viability increase [3] -4.02% | viability [4] 73.8% | viability [5] 76.1% | inhibition [6] 1.26% | RAM network inhibition [7] 3.02%

Cc1cccc(Cn2c(CN3CCN(Cc4ccccc4)CC3)nc3c2c(=O)[nH]c(=O)n3C)c1
inactive: growth inhibition [1] -14.3% | growth inhibition [2] -14.1% | viability increase [3] -3.25% | viability [4] 50.4% | viability [5] 48.6% | inhibition [6] 2.25% | RAM network inhibition [7] 1.88%

COc1ccc(-n2c(=O)c3ccccc3n(CC(=O)NC3CCCC3)c2=O)c(OC)c1
inactive: growth inhibition [1] -4.38% | growth inhibition [2] -22% | viability increase [3] -0.98% | viability [4] 98.2% | viability [5] 96.2% | inhibition [6] 2.04% | RAM network inhibition [7] 3.21%

CCOC(=O)c1cccc(NC(=O)CCS(=O)(=O)c2cccc3nsnc23)c1
inactive: growth inhibition [1] -0.82% | growth inhibition [2] -22% | viability increase [3] -3.74% | viability [4] 100% | viability [5] 97% | inhibition [6] 0.99% | RAM network inhibition [7] 2.43%

N#Cc1ccc(Oc2cccc(C(=O)O)c2)cc1C#N
inactive: growth inhibition [1] -13.1% | growth inhibition [2] -3.21% | viability increase [3] -0.11% | viability [4] 94.8% | viability [5] 92.7% | inhibition [6] 1.34% | RAM network inhibition [7] 2.14%

COc1ccc(C(=O)Nc2cc(-c3nn4c(C)nnc4s3)ccc2C)cc1
inactive: growth inhibition [1] 8.96% | growth inhibition [2] 33.2% | viability increase [3] -5.02% | viability [4] 98.3% | viability [5] 88.2% | inhibition [6] 1.27% | RAM network inhibition [7] 2.75%

CC(NC(=O)Cc1ccccc1)c1nc2ccccc2[nH]1 (configuration not stated)
inactive: growth inhibition [1] -3.99% | growth inhibition [2] -1.91% | viability increase [3] -1.22% | viability [4] 108% | viability [5] 97.1% | inhibition [6] 0.08% | RAM network inhibition [7] 3.75%

COc1ccc(OC)c(CNC(=O)Cc2c(C(=O)O)[nH]c3ccccc23)c1
inactive: growth inhibition [1] -7.09% | growth inhibition [2] -25% | viability increase [3] -0.54% | viability [4] 104% | viability [5] 101% | inhibition [6] -0.185% | RAM network inhibition [7] 5.43%

CCCc1cc(C(=O)Nc2cccc(Cl)c2)no1
inactive: growth inhibition [1] -7.36% | growth inhibition [2] -1.01% | viability increase [3] 0.77% | viability [4] 102% | viability [5] 97.7% | inhibition [6] 1.44% | RAM network inhibition [7] -1.31%

CC(=O)Nc1cccc(N(C)C)c1
inactive: growth inhibition [1] 3.45% | growth inhibition [2] 5.4% | viability increase [3] -0.76% | viability [4] 96.1% | viability [5] 105% | inhibition [6] 1.44% | RAM network inhibition [7] 1.55%
